Reference: ChEMBL document CHEMBL1129331, “Synthesis and physicochemical, biological, and pharmacological properties of new bile acids amidated with cyclic amino acids” (J Med Chem, 1996)
Values after ≈ are worked out from the molar mass of the structure shown.

Columns and labels:
[1] = The compound was incubated with human stools and tested for determining the stability towards C-24 Deamination; assay type: ADME, organism-based; conditions: in the assay text read “7-dehydroxylation” for “C-24 Deamination”
Summary of the method: (§1)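 Homogenized fresh human stool (500 mg) in 5 mL chopped meat-glucose medium; bile acid added at 0.05 mM final; 37 °C. Sampled at 0–72 h and stopped with 30% KOH. Bile acids recovered by C-18 solid-phase extraction, then analyzed by TLC and by HPLC with 75% methanol/15 mM ammonium acetate, pH 5.4.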

[2] = Critical micellar pH was determined
Summary of the method: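 20 mL of 50 mM bile salt solution titrated with 0.1 M HCl. CMpH is taken as the pH at which precipitate of the protonated form is first seen by turbidity at 500 nm. Confirmed by back-titration with 0.1 M NaOH until the suspension clears.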

[3] = Critical Micellar concentration was determined; assay type: ADME
Summary of the method: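 Measured in water from surface tension, using the maximum bubble-pressure method.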

[4] = tested on: Rattus norvegicus; experiment: Secretion of phospholipid in Bile Fistula rats after the iv administration of compound, expressed as the residual secretion rate i; assay type: ADME, organism-based; conditions: in vivo
Summary of the method: (§2)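 Male Sprague-Dawley rats (300-330 g), urethane-anesthetized, bile duct cannulated. After 1 h baseline, sodium salt infused via femoral vein at 10 μmol/min/kg for 1 h; bile collected at 15-min intervals for 3 h. Flow measured gravimetrically; bile acids, cholesterol and phospholipid measured enzymatically. Smax and Tmax read from secretion-time plots; Rs is the rate at hour 3. Mean ± SD, n=6.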

[5] = tested on: Rattus norvegicus; experiment: Maximum biliary secretion rate of bile acids after iv coinfusion in Bile fistula rats.; assay type: ADME, organism-based; conditions: in vivo
Summary of the method: (§3)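 Bile fistula Sprague-Dawley rats (200-250 g). TCDCA and test bile acid given as sodium salts, coinfused via jugular vein, each at 8 μmol/min/kg for 1 h. Bile collected at 30-min intervals for 3 h. Calcium, ALP and LDH in bile measured enzymatically; bile acid composition by HPLC (65% methanol, 15 mM ammonium acetate, pH 5.4). Mean ± SD.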

[6] = tested on: Rattus norvegicus; experiment: Alkaline phosphatase in Bile Fistula rats after iv coinfusion of TCDCA and compound.; assay type: ADME, organism-based; conditions: in vivo; summary of the method: as §3
[7] = tested on: Rattus norvegicus; experiment: Bile flow in Bile Fistula rats after iv coinfusion of TCDCA and compound.; assay type: ADME, organism-based; conditions: in vivo; summary of the method: as §3
[8] = tested on: Rattus norvegicus; experiment: Secretion of Bile acids in Bile Fistula rats after the iv administration of compound, expressed as the maximum secretion rate i; assay type: ADME, organism-based; conditions: in vivo; summary of the method: as §2
[9] = tested on: Rattus norvegicus; experiment: Calcium output in Bile Fistula rats after iv coinfusion of TCDCA and compound.; assay type: ADME, organism-based; conditions: in vivo; summary of the method: as §3
[10] = tested on: Rattus norvegicus; experiment: Lactate dehydrogenase in Bile Fistula rats after iv coinfusion of TCDCA and compound.; assay type: ADME, organism-based; conditions: in vivo; summary of the method: as §3
[11] = tested on: Rattus norvegicus; experiment: Secretion of Bile in Bile Fistula rats after the iv administration of compound, expressed as the residual secretion rate i; assay type: ADME, organism-based; conditions: in vivo; summary of the method: as §2
[12] = tested on: Rattus norvegicus; experiment: Secretion of Bile acids in Bile Fistula rats after the iv administration of compound, expressed as the residual secretion rate; assay type: ADME, organism-based; conditions: in vivo; summary of the method: as §2
[13] = tested on: Rattus norvegicus; experiment: Secretion of Bile in Bile Fistula rats after the iv administration of compound, expressed as the maximum secretion rate; assay type: ADME, organism-based; conditions: in vivo; summary of the method: as §2
[14] = Relative lipophilicity was determined; assay type: physicochemical; conditions: C-18 reverse phase HPLC
Summary of the method: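 C-18 reverse-phase HPLC run isocratically at 0.9 mL/min. Mobile phase 65% (v/v) aqueous methanol with 2 mM ammonium acetate, pH 7, so that all bile acids are fully ionized.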

[15] = tested on: Rattus norvegicus; experiment: Secretion of phospholipid in Bile Fistula rats after the iv administration of compound, expressed as the maximum secretion rate i; assay type: ADME, organism-based; conditions: in vivo; summary of the method: as §2
[16] = tested on: Rattus norvegicus; experiment: Secretion of cholesterol in Bile Fistula rats after the iv administration of compound, expressed as the residual secretion rate; assay type: ADME, organism-based; conditions: in vivo; summary of the method: as §2
[17] = Water solubility was determined; assay type: ADME; conditions: read-out: WS
Summary of the method: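 Protonated form; measured on saturated solutions at pH 1.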

[18] = tested on: Rattus norvegicus; experiment: Maximum biliary secretion rate of TCDCA after iv coinfusion in Bile fistula rats.; assay type: ADME, organism-based; conditions: in vivo; summary of the method: as §3
[19] = tested on: cholylglycine hydrolase; experiment: The compound was incubated with cholylglycine hydrolase and tested for determining the stability towards C-24 Deamination; assay type: ADME; conditions: cholylglycine hydrolase
[20] = Acidity constant was determined; assay type: ADME
[21] = tested on: Rattus norvegicus; experiment: Secretion of cholesterol in Bile Fistula rats after the iv administration of compound, expressed as the maximum secretion rate i; assay type: ADME, organism-based; conditions: in vivo; summary of the method: as §2
[22] = Partition coefficient (logP); assay type: physicochemical; conditions: octanol/water
Summary of the method: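 Octanol/water partition coefficient of the protonated species, calculated rather than measured.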

[23] = The compound was incubated with human stools and tested for determining the stability towards 7-dehydroxylation; assay type: ADME, organism-based; summary of the method: as §1
[24] = The compound was incubated with human stools and tested for determining the stability towards 7 dehydroxylation; assay type: ADME

SMILES	CMpH [2]	CMC [3] [mM]	Rs [4] [µM/min/kg]	Smax [5] [µM/min/kg]	[ALP]max [6] [IU/L]	Smax [7] [mL/h/kg]	Smax [8] [µM/min/kg]	Smax [9]	[LDH]max [10] [UI l-1]	Rs [11] [mL/h/kg]	Rs [12] [µM/min/kg]	Smax [13] [mL/h/kg]	rK [14]	Smax [15] [µM/min/kg]	Rs [16] [nM/min/kg]	solubility [17] [µM]	Smax [18] [µM/min/kg]	half-life [19] [h]	pKa [20]	Smax [21] [nM/min/kg]	other results
CC(CCC(=O)N1CCC[C@@H]1C(=O)O)C1CC[C@H]2[C@@H]3[C@H](O)[C@H](O)C4C[C@H](O)CC[C@]4(C)[C@H]3CC[C@]12C (stereo not given in full)	6.6	30	0.26	3.41	34	6	6	0.39 µM/min/kg	48	2.28	1.8	3.6	0.85	0.28	23	60 (≈ 30.3 µg/mL)	5.07	> 72	3.9	52	half-life [1]: > 72 h; logP [22]: 3.71
CC(CCC(=O)N1CCC[C@@H]1C(=O)O)C1CC[C@H]2[C@@H]3[C@@H](O)CC4C[C@H](O)CC[C@]4(C)[C@H]3CC[C@]12C (stereo not given in full)	6	15	0.11	3.22	32	5.16	6	0.42 µmol/min/kg	16	3	0.9	5.4	1.25	0.28	31	113 (≈ 55.3 µg/mL)	5.43	> 72	3.9	55	half-life [23]: > 72 h; logP [22]: 5.83
CC(CCC(=O)N1C[C@@H](O)C[C@@H]1C(=O)O)C1CC[C@H]2[C@@H]3[C@@H](O)CC4C[C@H](O)CC[C@]4(C)[C@H]3CC[C@]12C (stereo not given in full)	4.7	10	0.12	3.27	31	5.4	6.3	0.37 µM/min/kg	10	2.76	0.9	5.82	0.6	0.25	31	250 (≈ 126 µg/mL)	4.98	> 72	3.1	68	half-life [23]: > 72 h; logP [22]: 3.59
CC(CCC(=O)N1CCC[C@H]1C(=O)O)C1CC[C@H]2[C@@H]3[C@@H](O)CC4C[C@H](O)CC[C@]4(C)[C@H]3CC[C@]12C (stereo not given in full)	6	7	0.09	2.07	30	5.82	7.9	0.38 µM/min/kg	71	3.06	1.6	3.9	0.92	0.2	28	59 (≈ 28.9 µg/mL)	3.64	> 72	3.9	52	half-life [23]: > 72 h; logP [22]: 4.41
CC(CCC(=O)NCC(=O)O)C1CC[C@H]2[C@@H]3C[C@H](O)C4C[C@H](O)CCC4(C)[C@H]3CCC12C (stereo not given in full)																		5			
CC(CCC(=O)N1CCC[C@@H]1C(=O)O)C1CC[C@H]2[C@@H]3C[C@H](O)C4C[C@H](O)CC[C@]4(C)[C@H]3CC[C@]12C (stereo not given in full)	6.6	25	0.21	3.02	57	4.98	5.7	0.42 µM/min/kg	95	2.82	1.4	4.02	0.94	0.34	46	52 (≈ 25.5 µg/mL)	3.88	> 72	3.9	60	half-life [1]: > 72 h; logP [22]: 4.41
C[C@H](CCC(=O)NCCS(=O)(=O)O)[C@H]1CC[C@H]2[C@@H]3[C@H](O)C[C@@H]4C[C@H](O)CC[C@]4(C)[C@H]3C[C@H](O)[C@]12C [TAUROCHOLIC ACID]																		4			half-life [24]: 6 h
CO[C@H]1C[C@H](C(=O)O)N(C(=O)CCC(C)C2CC[C@H]3[C@@H]4[C@@H](O)CC5C[C@H](O)CC[C@]5(C)[C@H]4CC[C@]23C)C1 (stereo not given in full)	6.5	29	0.12	4.67	30	5.04	11.1	0.71 µM/min/kg	14	2.64	0.8	5.4	0.7	0.28	12	30 (≈ 15.6 µg/mL)	6.96	> 72	3.5	28	half-life [23]: > 72 h; logP [22]: 3.86
